A short description of experiment [1]: Antagonistic activity against HOXA1-PBX1/DNA complex formation by electrophoretic mobility shift assay. In kind it is functional. In outline: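 Recombinant mouse HOXA1 192–288 and mouse/human PBX1 233–319 (2.5 ng each) preincubated 15 min at 4 °C in HEPES pH 7.9 binding buffer with 135 mM NaCl, poly dIdC and inhibitor in DMSO, then 30 min at ~22 °C with 32P-labeled Klenow-extended annealed oligonucleotide probe. Run on 4% polyacrylamide gel in TBE, autoradiographed; IC50 from averaged densitometry of multiple gels; screened initially at 300 μM.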

The target in experiment [2] is POU domain, class 3, transcription factor 3 (Mus musculus) (UniProt P31361). Briefly: Antagonistic activity against BRN1/DNA interaction by electrophoretic mobility shift assay. On the technique in general: In EMSA bound probe runs differently from free probe, usually more slowly.
The target in experiment [3] is POU domain, class 3, transcription factor 2 (Mus musculus) (UniProt P31360). The experiment in a line: Antagonistic activity against BRN2/DNA interaction by electrophoretic mobility shift assay.
POU domain, class 3, transcription factor 2 (Mus musculus), sequence (P31360 whole entry, looked up, the tested form may be a part): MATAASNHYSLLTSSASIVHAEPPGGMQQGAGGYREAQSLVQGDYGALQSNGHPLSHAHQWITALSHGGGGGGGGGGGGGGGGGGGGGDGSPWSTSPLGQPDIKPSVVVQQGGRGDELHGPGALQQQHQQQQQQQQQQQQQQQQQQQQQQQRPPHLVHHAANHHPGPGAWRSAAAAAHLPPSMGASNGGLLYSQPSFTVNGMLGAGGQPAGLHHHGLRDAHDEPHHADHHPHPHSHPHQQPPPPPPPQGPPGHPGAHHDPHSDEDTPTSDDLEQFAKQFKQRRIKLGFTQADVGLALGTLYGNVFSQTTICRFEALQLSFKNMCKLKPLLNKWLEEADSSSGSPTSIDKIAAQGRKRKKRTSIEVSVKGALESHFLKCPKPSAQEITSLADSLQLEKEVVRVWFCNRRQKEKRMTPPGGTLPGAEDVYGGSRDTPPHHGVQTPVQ

POU domain, class 3, transcription factor 3 (Mus musculus), sequence (P31361 whole entry, looked up, the tested form may be a part): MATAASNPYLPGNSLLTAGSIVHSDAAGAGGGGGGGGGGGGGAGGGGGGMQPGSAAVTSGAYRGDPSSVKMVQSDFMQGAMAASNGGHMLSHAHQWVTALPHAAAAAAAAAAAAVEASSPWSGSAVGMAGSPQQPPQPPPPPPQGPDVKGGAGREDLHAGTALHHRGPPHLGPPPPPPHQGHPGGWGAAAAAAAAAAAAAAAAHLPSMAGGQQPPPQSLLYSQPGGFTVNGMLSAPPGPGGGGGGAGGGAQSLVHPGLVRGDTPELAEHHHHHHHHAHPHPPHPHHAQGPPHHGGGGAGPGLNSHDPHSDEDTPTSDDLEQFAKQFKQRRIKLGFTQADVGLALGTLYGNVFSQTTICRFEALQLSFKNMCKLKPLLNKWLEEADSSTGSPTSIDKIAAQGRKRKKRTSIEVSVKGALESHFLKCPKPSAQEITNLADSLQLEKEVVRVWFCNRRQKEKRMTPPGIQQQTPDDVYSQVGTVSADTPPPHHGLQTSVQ

By IC50 is commonly meant the concentration needed to halve the response being measured. For the molecule `COc1ccc(NC(=O)COc2ccc(C(=O)Nc3cccc(F)c3)c3ccccc23)cc1`, the half-inhibitory concentration (IC50) in experiment [1] came to 161 µM.

Consider `CCOC(=O)CNC(=O)COc1ccc(C(=O)Nc2cccc(F)c2)c2ccccc12`, for which, in experiment [1], the half-maximal inhibitory concentration (IC50) was greater than 300 µM. On the same count and under the same terms, the value for `NC(=O)COc1ccc(C(=O)Nc2cccc(F)c2)c2ccccc12` was 272 µM; that for `COc1ccc(NC(=O)COc2ccc(C(=O)Nc3cccc(F)c3)c3ccccc23)cc1OC` was 464 µM. On the same count and under the same terms, the value for `O=C(COc1ccc(C(=O)Nc2cccc(F)c2)c2ccccc12)Nc1cccc(F)c1` was greater than 300 µM; that for `CC(C)CNC(=O)COc1ccc(C(=O)Nc2cccc(F)c2)c2ccccc12` was 298 µM. For the molecule `O=C(Nc1cccc(F)c1)c1ccc(OCC(=O)N2CCOCC2)c2ccccc12`, in experiment [1], the IC50 was greater than 300 µM. `O=C(COc1ccc(C(=O)Nc2cccc(F)c2)c2ccccc12)Nc1ccc(O)cc1`: the IC50 in experiment [1] stood at 65 µM; in experiment [2] it was 124 µM; in experiment [3] it was 138 µM.

For the molecule `O=C(COc1ccc(C(=O)Nc2cccc(F)c2)c2ccccc12)NC1CC1`, the IC50 in experiment [1] is 173 µM; in experiment [2], 810 µM; in experiment [3], greater than 10000 µM.

In the case of `C#CCNC(=O)COc1ccc(C(=O)Nc2cccc(F)c2)c2ccccc12`, the concentration for half-maximal inhibition (IC50) in experiment [1] worked out at 331 µM. Still for that read-out and setting: the value for `O=C(O)CNC(=O)COc1ccc(C(=O)Nc2cccc(F)c2)c2ccccc12` was greater than 300 µM. The same measure, in the same setting: the value for `O=C(COc1ccc(C(=O)Nc2cccc(F)c2)c2ccccc12)NCCOCc1ccccc1` was greater than 300 µM. On the same count and under the same terms, the value for `O=C(COc1ccc(C(=O)Nc2cccc(F)c2)c2ccccc12)Nc1ccc(F)cc1` was 293 µM; that for `CNC(=O)COc1ccc(C(=O)Nc2cccc(F)c2)c2ccccc12` was greater than 300 µM.

Turning to `CCNC(=O)COc1ccc(C(=O)Nc2cccc(F)c2)c2ccccc12`, in experiment [1], the half-inhibitory concentration (IC50) came out at 200 µM. Take `COc1cc(CNC(=O)COc2ccc(C(=O)Nc3cccc(F)c3)c3ccccc23)cc(OC)c1`: in experiment [1], the IC50 is greater than 300 µM. On to `CC(C)(C)NC(=O)COc1ccc(C(=O)Nc2cccc(F)c2)c2ccccc12`, for which, in experiment [1], the 50% inhibitory concentration (IC50) is greater than 300 µM.

In the case of `O=C(COc1ccc(C(=O)Nc2cccc(F)c2)c2ccccc12)Nc1ccccc1F`, in experiment [1], the IC50 turned out to be 433 µM.

Consider `O=C(COc1ccc(C(=O)Nc2cccc(F)c2)c2ccccc12)Nc1cccc(O)c1`, for which the results for the IC50 in experiment [1], in experiment [2] and in experiment [3] were 86 µM, 142 µM and 148 µM, respectively.

As for `O=C(COc1ccc(C(=O)Nc2cccc(F)c2)c2ccccc12)NCCO`, in experiment [1], the 50% inhibitory concentration (IC50) is greater than 300 µM. On to `CC(C)NC(=O)COc1ccc(C(=O)Nc2cccc(F)c2)c2ccccc12`, for which the IC50 in experiment [1] is 272 µM. The same measure, in the same setting: the value for `COc1cc(NC(=O)COc2ccc(C(=O)Nc3cccc(F)c3)c3ccccc23)cc(OC)c1` was greater than 300 µM; that for `COc1ccccc1NC(=O)COc1ccc(C(=O)Nc2cccc(F)c2)c2ccccc12` was 718 µM.

Consider `COc1ccc(OC)c(NC(=O)COc2ccc(C(=O)Nc3cccc(F)c3)c3ccccc23)c1`, for which the IC50 in experiment [1] was greater than 300 µM. Same read-out and setting: the value for `NNC(=O)COc1ccc(C(=O)Nc2cccc(F)c2)c2ccccc12` was greater than 300 µM. In the case of `O=C(COc1ccc(C(=O)Nc2cccc(F)c2)c2ccccc12)NCC(F)(F)F`, the results for the IC50 in experiment [1], in experiment [2] and in experiment [3] were 111 µM, 162 µM and 204 µM, respectively. With `O=C(COc1ccc(C(=O)Nc2cccc(F)c2)c2ccccc12)Nc1ccccc1`, the 50% inhibitory concentration (IC50) in experiment [1] is 254 µM. The same measure, in the same setting: the value for `CN(C)CCNC(=O)COc1ccc(C(=O)Nc2cccc(F)c2)c2ccccc12` was greater than 300 µM; that for `CCCNC(=O)COc1ccc(C(=O)Nc2cccc(F)c2)c2ccccc12` was 278 µM; that for `CN(C)C(=O)COc1ccc(C(=O)Nc2cccc(F)c2)c2ccccc12` was greater than 300 µM. The same measure, in the same setting: the value for `COc1cccc(NC(=O)COc2ccc(C(=O)Nc3cccc(F)c3)c3ccccc23)c1` was 580 µM. Still for that read-out and setting: the value for `Cc1ccc(NC(=O)COc2ccc(C(=O)Nc3cccc(F)c3)c3ccccc23)c(C)c1` was greater than 300 µM.
